Hits are enriched below; roughly 2.3% of the tested compounds scored in any of these assays.
TAAR1 agonist: agonists of human TAAR1; Q96RJ0; activation, % at 3 µM; hit rate 0.99% among 360,000; AID 624467; CHO RD-HGA16 TAAR1, Fluo-8 calcium fluorescence; vehicle wells 0%, saturating PEA agonist 100%;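 active = activation above the mean activation of all test compounds in the run plus 3 SD, cut at about 38% in these data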
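Assay system: CHO-derived RD-HGA16 cells with stable Gα16 and human TAAR1; timing: 17-24 h seeding, 75 min 37 °C dye, 30 min RT; read-out: % activation from peak over basal fluorescence ratio, DMSO-to-PEA scaled; measured by: kinetic Fluo-8 calcium fluorescence; benchmarks: low control DMSO, high control PEA (EC100); doses: 3 µM single concentration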
OXTR agonist: agonists of human oxytocin receptor. activation, % at 3 µM. CHO-OTR cells, Fluo-8 calcium fluorescence; normalized: DMSO 0%, oxytocin 100%. hit rate 0.32% among 320,000;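 active = activation above the mean of all tested compounds plus 3 SD, cutoff set per screening run, cut at about 20% in these data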;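 note: peak over basal fluorescence ratio from a 100 s FLIPR kinetic read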
TAAR1 antag: antagonists of human TAAR1 | CHO RD-HGA16 TAAR1, Fluo-8 calcium fluorescence, antagonist | inhibition, % at 3 µM | hit rate 1.5% among 360,000 | AID 624466;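 active = inhibition above a per-plate cutoff, the mean inhibition of test compounds on that plate plus 3 SD, cut at about 49% in these data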
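System: CHO RD-HGA16 cells bearing hTAAR1. Reagent: EC80 β-phenethylamine stimulus. Schedule: seeding 17-24 h prior, 75-min 37 °C, 30-min RT dye loading. Signal: Fluo-8 intracellular calcium dye fluorescence, real-time kinetic reads. Read-out: % inhibition from peak post-agonist over basal fluorescence ratio. Benchmarks: vehicle wells and EC80 agonist wells. Replicates: n of 1.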
V1aR counter: activates human V1a receptor in oxytocin agonist counter-screen | P37288 | hit rate 0.25% among 320,000 | CHO-V1R cells, Fluo-8 calcium fluorescence, agonist mode; 0% DMSO, 100% 3 nM vasopressin | activation, % at 3 µM;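 active = activation above the mean activation of all tested compounds plus 3 SD, per screening run, cut at about 20% in these data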;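 note: signal is peak over basal fluorescence ratio across a 100 second FLIPR read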
Target sequence (P37288 whole entry, looked up): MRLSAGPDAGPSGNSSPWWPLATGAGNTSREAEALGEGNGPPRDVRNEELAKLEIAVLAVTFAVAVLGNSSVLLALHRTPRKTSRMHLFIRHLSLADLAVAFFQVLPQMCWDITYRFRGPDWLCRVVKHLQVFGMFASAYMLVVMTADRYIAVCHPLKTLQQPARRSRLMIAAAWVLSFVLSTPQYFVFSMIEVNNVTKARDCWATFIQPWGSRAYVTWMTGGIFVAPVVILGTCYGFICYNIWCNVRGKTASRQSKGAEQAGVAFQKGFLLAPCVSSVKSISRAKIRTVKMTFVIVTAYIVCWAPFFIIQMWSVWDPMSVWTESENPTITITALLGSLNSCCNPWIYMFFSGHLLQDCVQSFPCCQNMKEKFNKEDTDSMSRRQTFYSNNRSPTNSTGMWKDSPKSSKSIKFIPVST
OXTR potentiate: potentiates the human oxytocin receptor response | CHO-OTR cells, Fluo-8 calcium fluorescence, potentiator mode; 0% = oxytocin EC15, 100% = EC100 | AID 2445 | activation, % at 3 µM | hit rate 0.061% among 320,000 | P30559;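 active = activation above that plate's cutoff, the mean activation of tested compounds plus 3 SD, cut at about 6.6% in these data, passing the limit was not always enough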
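Material: human OTR in CHO cells. Compound: 3.0 µM, one dose. Timing: compound 6 min at room temperature before oxytocin, 100 s read. Evaluation: % activation of max/min ratio relative to oxytocin controls. Replication: single well per compound, singlicate. Signal: Fluo-8 calcium dye fluorescence.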
nonsel antag count: nonselective antagonist in TAAR1 antagonist counter-screen; shares compounds with TAAR1 antag; counterscreen cell line, calcium fluorescence, antagonist mode; inhibition, % at 3 µM; hit rate 77% among 2,400; in the data active = inhibition above about 22%;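 note: CHO-Ga16 host cells stimulated with ATP at an EC80 level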
TAAR1 ant conf: confirmation of human TAAR1 antagonists | shares compounds with TAAR1 antag | TAAR1-expressing cells, fluorescence antagonist read-out | inhibition, % at 3 µM | hit rate 40% among 2,400 | AID 651785; in the data active = inhibition above about 49%;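 note: CHO-Ga16 host cells challenged with agonist PEA near its EC80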
Ga16 nonsel ag: counter-screen for TAAR1 antagonists: nonselective Ga16 agonists; Ga16-expressing cells, calcium fluorescence, agonist counterscreen; AID 651953; activation, % at 3 µM; shares compounds with TAAR1 antag; hit rate 18% among 2,400; in the data active = activation above about 12%
TAAR1 ag count: TAAR1 agonism, antagonist counter-screen; shares compounds with TAAR1 antag; hTAAR1 cell line, fluorescence activation, agonist mode; activation, % at 3 µM; hit rate 2% among 2,400; in the data active = activation above about 37%;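 note: CHO cells stably expressing TAAR1 with calcium dye readout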
Hits are given with their value.

CCC(C)c1ccc(OCc2ccc(C(=O)OC)o2)cc1 (centres undefined) was read as TAAR1 agonist inactive, OXTR agonist inactive, TAAR1 antag inactive, V1aR counter inactive and OXTR potentiate inactive.
Screening C[C@H]1CN(C(=O)OC(C)(C)C)CCN1c1ccc(N2CCS(=O)(=O)CC2)c(C#N)c1 returned TAAR1 agonist inactive, TAAR1 antag 66.6, nonsel antag count 46.8, TAAR1 ant conf 59.9, Ga16 nonsel ag 16.2 and TAAR1 ag count inactive.
CS(=O)(=O)Nc1cccc(NC(=O)c2ccc(-c3ccc(F)c(F)c3)c3ccoc23)c1 was read as TAAR1 agonist inactive and TAAR1 antag inactive.
Screening C[C@H](O)[C@@H]1CN2CCc3c([nH]c4c(-c5ccccc5)cccc34)[C@@H]2C[C@@H]1N(C)C(=O)NC1CCCCC1 returned TAAR1 agonist inactive and TAAR1 antag inactive.
`COC(=O)[C@]12C[C@H](CC(=O)NCC3CCCCC3)C(=O)N(Cc3ccccc3)C1=C[C@H](C(C)(C)C)O[C@@H]2C` gave TAAR1 agonist inactive and TAAR1 antag inactive.
`Cc1nn(-c2ccccc2)c(C)c1NC(=O)COC(=O)CCOc1ccccc1` gave TAAR1 agonist inactive, OXTR agonist inactive, TAAR1 antag inactive, V1aR counter inactive and OXTR potentiate inactive.
`CN(C)S(=O)(=O)c1cccc(COC(=O)CNC(=O)c2ccc(Br)o2)c1` gave TAAR1 agonist inactive and TAAR1 antag inactive.
`COc1cc(-c2cc(C(=O)Nc3nc4ccccc4s3)c3ccccc3n2)cc(OC)c1OC` gave TAAR1 agonist inactive, OXTR agonist inactive, TAAR1 antag 58, V1aR counter inactive, OXTR potentiate inactive, nonsel antag count 37, TAAR1 ant conf inactive, Ga16 nonsel ag inactive and TAAR1 ag count inactive.
Screening Cc1ccc(CNC(=O)c2ccccc2SCC(=O)NCC2CCCCC2)cc1 returned TAAR1 agonist inactive, OXTR agonist inactive, TAAR1 antag 62.6, V1aR counter inactive, OXTR potentiate inactive, nonsel antag count 26.2, TAAR1 ant conf inactive, Ga16 nonsel ag inactive and TAAR1 ag count inactive.
CC(C)C[C@H](NC(=O)c1nc[nH]c1C(=O)NCC(=O)OCc1ccccc1)C(=O)OCc1ccccc1 was read as TAAR1 agonist inactive, OXTR agonist inactive, TAAR1 antag 67, V1aR counter inactive, OXTR potentiate inactive, nonsel antag count inactive, TAAR1 ant conf 53, Ga16 nonsel ag inactive and TAAR1 ag count inactive.
O=C(CNC(=O)c1nc[nH]c1C(=O)NCc1ccccc1)OCc1ccccc1 was read as TAAR1 agonist inactive, OXTR agonist inactive, TAAR1 antag 66.5, V1aR counter inactive, OXTR potentiate inactive, nonsel antag count 37.2, TAAR1 ant conf 56.5, Ga16 nonsel ag inactive and TAAR1 ag count inactive.
Cc1ccc([C@H]2C[C@H](n3cc(COC(=O)c4ccccc4)nn3)[C@@H](O)CN2C(=O)C2CCCCC2)cc1 was read as TAAR1 agonist inactive and TAAR1 antag inactive.
Screening COc1ccc(S(=O)(=O)N(C)[C@H]2C[C@H]3c4cc(Oc5ccccc5C)ccc4CCN3C(=O)[C@H]2[C@H](C)O)cc1 returned TAAR1 agonist inactive and TAAR1 antag inactive.
Screening COc1ccc(CCNC(=O)c2ccc3c(c2)N(Cc2ccccc2)CCS3)cc1OC returned TAAR1 agonist inactive, OXTR agonist inactive, TAAR1 antag 80.1, V1aR counter inactive, OXTR potentiate inactive, nonsel antag count 39.5, TAAR1 ant conf 61.6, Ga16 nonsel ag inactive and TAAR1 ag count inactive.
For Cc1cc(=O)oc2c3c(cc(OCC(=O)NCc4ccco4)c12)OC(C)(C)CC3 the results were TAAR1 agonist inactive, OXTR agonist inactive, TAAR1 antag 56.5, V1aR counter inactive, OXTR potentiate inactive, nonsel antag count 23.8, TAAR1 ant conf inactive, Ga16 nonsel ag inactive and TAAR1 ag count inactive.
Screening O=C(NC(Cc1ccccc1)C(=O)O)c1ccccc1 (centres undefined) returned TAAR1 agonist inactive, OXTR agonist inactive, TAAR1 antag inactive, V1aR counter inactive and OXTR potentiate inactive.
`O=C(O)C(O)(c1ccccc1)C(O)c1ccccc1` (centres undefined) gave TAAR1 agonist inactive, OXTR agonist inactive, TAAR1 antag inactive, V1aR counter inactive and OXTR potentiate inactive.
Screening CCOC(=O)C(Cc1ccc(NC(=O)/C(=C/c2ccccc2)NC(=O)c2ccccc2)cc1)N1C(=O)c2ccccc2C1=O (centres undefined) returned TAAR1 agonist inactive, OXTR agonist inactive, TAAR1 antag inactive, V1aR counter inactive and OXTR potentiate inactive.
For COc1ccc(CNC(=O)CN(Cc2ccc(C)cc2)S(=O)(=O)c2ccc(Cl)cc2)cc1 the results were TAAR1 agonist inactive, OXTR agonist inactive, TAAR1 antag 59, V1aR counter inactive, OXTR potentiate inactive, nonsel antag count 38, TAAR1 ant conf inactive, Ga16 nonsel ag inactive and TAAR1 ag count inactive.
For OC(c1cccc(Cl)c1)c1nc(-c2cc3ccccc3o2)cs1 (centres undefined) the results were TAAR1 agonist inactive, TAAR1 antag 61, nonsel antag count 36, TAAR1 ant conf 49, Ga16 nonsel ag inactive and TAAR1 ag count inactive.
`Cn1ccc2cc(-c3ccc4ncnc(NCc5cccs5)c4c3)ccc21` gave TAAR1 agonist inactive, OXTR agonist inactive, TAAR1 antag inactive, V1aR counter inactive and OXTR potentiate inactive.
Cc1ccccc1-n1nnnc1SCc1csc(-c2ccccc2)n1 was read as TAAR1 agonist inactive, OXTR agonist inactive, TAAR1 antag 70, V1aR counter inactive, OXTR potentiate inactive, nonsel antag count 28, TAAR1 ant conf inactive, Ga16 nonsel ag inactive and TAAR1 ag count inactive.
COC(=O)[C@@]1(Sc2ccc(C)cc2)CC(=O)N(c2ccccc2)[C@@H]1c1ccccc1 was read as TAAR1 agonist inactive, TAAR1 antag 95, nonsel antag count 39, TAAR1 ant conf 78, Ga16 nonsel ag inactive and TAAR1 ag count inactive.
For Cc1ccc(C(=O)Nc2cccc(-c3cnc4ccccc4n3)c2)cc1 the results were TAAR1 agonist inactive, OXTR agonist inactive, TAAR1 antag inactive, V1aR counter inactive and OXTR potentiate inactive.
COc1ccc(CN(C)C(=O)C(Cc2ccccc2)NC(=O)c2ccccc2)c(OC)c1 (centres undefined) was read as TAAR1 agonist inactive, OXTR agonist inactive, TAAR1 antag 67.2, V1aR counter inactive, OXTR potentiate inactive, nonsel antag count 29.8, TAAR1 ant conf 49.6, Ga16 nonsel ag inactive and TAAR1 ag count inactive.
